# In the library only some 2.3% were active in any assay of this set; here they are far more common.
# HIV Env fusion = blocks HIV Env-driven cell-cell fusion. HeLa-JRFL Env/CEM21 cell fusion, luciferase. inhibition, % at 12.3 µM. actives 1.1% (n = 360,000);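 active means mean replicate inhibition score of at least 50 and every replicate individually at or above 50; inconclusive means only one of the two criteria met; inactive means mean below 50 and not all replicates reaching 50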;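 further: 0% = plate neutral controls and 100% = maraviroc near 300 nM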
# PfHsp90 set2 = growth inhibition of yeast expressing Plasmodium Hsp90. S. cerevisiae expressing PfHsp90, BacTiter-Glo ATP, 48 h; yeast lacking PDR1 and PDR3 efflux regulators. inhibition, % at 9.4 µM. actives 0.32% (n = 310,000). AID 504621;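 active means every replicate shows inhibition above about 80%, whatever the replicate mean, limit read from the data; inconclusive means mean inhibition reaches the set limit but some replicate falls short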;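 further: 0% = DMSO neutral controls and 100% = 20 µM radicicol positive controls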
# PAX8 inh HTS = PAX8 transcriptional activity inhibition | RMG-I TPO-luciferase reporter, SteadyGlo, 24 h | inhibition, % at 12.6 µM | actives 1.2% (n = 360,000) | AID 652154;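 active means mean replicate inhibition at least 60% with every replicate also reaching 60%; inconclusive means only one of the two criteria is met; inactive means mean below 60% and not all replicates reaching 60%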;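 further: luciferase light reporting Pax8 driven TPO promoter activity; plate controls were median of neutral control wells for no effect and mitoxantrone controls for full effect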
# Arrestin-AP2 inh = inhibitors of human beta-arrestin and AP2 interaction; inhibition, % at 10 µM; AID 504490; actives 0.31% (n = 340,000); FITC-arrestin peptide / GST-AP2 beads, flow cytometry; AP2 beta2 appendage carries R879A mutation;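 active means inhibition above a set limit, near 3 SD of compounds lacking own fluorescence, cut at about 54% in these data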;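 further: plate controls were DMSO wells for no effect and 5 µM unlabelled arrestin peptide for full effect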
#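 Material – GST-tagged AP2 beta2-adaptin appendage (R879A) on 4 µm glutathione beads · Probe or stimulus – fluorescein-tagged arrestin peptide at 50 nM final · Timing – 12 min plus 1 h, RT · Detection – bead flow cytometry, FITC channel · Read-out basis – inhibition as reduced fluorescein signal on beads, percent · Medium – PBS plus Tween 20 (0.05%) and BSA (0.1%)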
# Rtt109 HAT inh = inhibitors of Candida albicans Rtt109/Vps75 histone acetyltransferase. inhibition, % at 34.9 µM. Q5AAJ8. actives 0.16% (n = 330,000). purified Rtt109/Vps75, ThioGlo CoA-SH fluorescence, 4 h;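 active means inhibition of at least 50% in every replicate; inconclusive means best replicate reaches 50% inhibition but some replicates fall short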
# Target sequence (Q5AAJ8 whole entry, looked up): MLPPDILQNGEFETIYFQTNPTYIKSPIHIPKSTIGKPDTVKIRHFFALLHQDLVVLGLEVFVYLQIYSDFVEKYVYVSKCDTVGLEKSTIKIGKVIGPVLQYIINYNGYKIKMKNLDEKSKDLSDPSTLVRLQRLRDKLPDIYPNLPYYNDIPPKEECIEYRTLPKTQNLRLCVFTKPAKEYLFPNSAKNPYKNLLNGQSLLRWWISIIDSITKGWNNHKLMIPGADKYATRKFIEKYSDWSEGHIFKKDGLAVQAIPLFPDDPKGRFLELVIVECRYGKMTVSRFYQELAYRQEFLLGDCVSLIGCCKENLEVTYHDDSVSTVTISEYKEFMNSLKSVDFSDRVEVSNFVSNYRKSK
# N-glyco inh = blocks N-linked glycosylation in D54 reporter cells; D54 ERlucT glycosylation luciferase reporter, 24 h; percent of 100 nM tunicamycin response; reporter increase, % at 12.5 µM; actives 0.23% (n = 360,000);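 active means mean luciferase reporter signal, scaled so untreated is 0 and the glycosylation-blocking control 100, at or above a set limit in every replicate; inconclusive means mean reaches the limit but not every replicate does; inactive means mean below the limit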;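 further: luciferase carries N-glycosylation sites so blocking glycosylation raises the light; 0% = median of neutral control wells and 100% = median of 100 nM tunicamycin wells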
# An asterisk follows results filed as active; ? = inconclusive; . = no result given; [ ] = dose if it differs, or a comment.
SMILES,HIV Env fusion,PfHsp90 set2,PAX8 inh HTS,Arrestin-AP2 inh,Rtt109 HAT inh,N-glyco inh
Cc1ccccc1C(=O)N[C@H](C(=O)N1CCC[C@H]1C(=O)NCc1ccccc1)c1ccccc1,56*,.,-14,.,.,.
COC(=O)c1cccc(Oc2cccc(Cl)n2)c1,13,-1,-2,13,54*,2
Cc1ccc(S(=O)(=O)N(C)C[C@@H]2OCCCC[C@H](C)Oc3ccc(NS(=O)(=O)c4ccccc4)cc3C(=O)N([C@H](C)CO)C[C@@H]2C)cc1,-68[16.7 µM],.,64*,.,.,.
O=C1NC(c2cccc3ccccc23)Nc2ccc(Cl)cc21 (stereo not drawn),18,-77,71*,-15,-2,7
CN(C)c1ccc(/C=C/c2ccc3c4ccccc4ccc3[n+]2-c2ccccc2)cc1,-47,.,103*,39,64*,?
O=c1c2ccccc2cnn1-c1ccc2ccccc2c1,-71,.,.,-8,-9,-17
C[C@@H]1CN([C@@H](C)CO)C(=O)Cc2cc(NC(=O)CCCCCC(=O)Nc3ccccc3N)ccc2O[C@H]1CN(C)C(=O)Nc1ccc(F)cc1,-29[16.7 µM],.,.,.,.,.
COc1ccc(C=NNc2nc3ccccc3s2)cc1,-201,-2,18,-2,0,-18
O=[N+]([O-])c1ccc(NN=Cc2ccccc2O)nc1,-61,-17,-20,2,6,-14
COc1ccc2c3c([nH]c2c1)[C@H](CO)N(C(=O)Nc1ccc(F)cc1)CC31CN(C(=O)c2ccccc2F)C1,.,.,14,.,.,.
C/C=C/c1ccc2c(c1)O[C@H](CN(C)C(=O)Cc1ccccc1)[C@H](C)CN([C@@H](C)CO)S2(=O)=O,28[16.7 µM],.,.,.,.,.
CCCC1C(=O)Nc2ccccc2N1C(=O)c1ccc(C(C)(C)C)cc1 (stereo not drawn),62*,-7,-9,-1,-1,-3
Cc1noc(C)c1S(=O)(=O)Nc1ccc2c(c1)CC(=O)N([C@@H](C)CO)C[C@@H](C)[C@H](CN(C)S(=O)(=O)c1ccc(F)cc1)O2,12[16.7 µM],.,9,.,.,.
Cc1cc(C(=O)Nc2cccc(S(=O)(=O)N3CCCC3)c2)c2ccccc2n1,3,20,-4,3,-2,0
Cc1ccc2nc(/C(C#N)=C/c3cn[nH]c3-c3ccc(F)cc3)[nH]c2c1,.,-8,.,4,-10,32*
C[C@H]1CN([C@@H](C)CO)S(=O)(=O)c2ccc(-c3cccc(C(=O)N(C)C)c3)cc2O[C@@H]1CN(C)C(=O)Nc1ccc(F)cc1,-20[16.7 µM],.,.,.,.,.
Cc1ccc(S(=O)(=O)N(C)C[C@H]2OCCCC[C@@H](C)Oc3ccc(NS(=O)(=O)c4cn(C)cn4)cc3C(=O)N([C@@H](C)CO)C[C@H]2C)cc1,-32[16.7 µM],.,-9,.,.,.
C[C@H]1CN([C@@H](C)CO)C(=O)Cc2cc(NC(=O)Nc3ccc4c(c3)OCO4)ccc2O[C@H]1CN(C)CC1CCCCC1,-2[16.7 µM],.,-9,.,.,.
Cc1ccc2[nH]c(C)c(/C=C/c3cc[n+](C)cc3)c2c1,60*,14,78*,-5,0,-10
C[C@H](CO)N1C[C@H](C)[C@H](CN(C)C(=O)Cc2ccccc2)OCc2ccccc2-c2c(n(C)c3ccccc23)C1=O,58*[16.7 µM],.,9,.,.,.
O=C(CCN1C(=O)/C(=C/c2cccs2)SC1=S)Nc1cccc(O)c1,7,14,9,6,6,-2
Cc1cnc2c(N)cc(C)c(C)c2c1,77*,.,44,.,.,-3
CC(C)(C)c1ccc(-c2cc(NC(=O)Cc3c[nH]c4ccccc34)ccc2Nc2cccnc2)cc1,74*,.,34,.,.,.
Cc1cccc(C(O)C(O)c2cccc(C)n2)n1 (stereo not drawn),13,.,11,-13,3,1

# Screening data deposited in PubChem BioAssay by several laboratories.
